A selection: hits, their analogues and other compounds. The true share with any hit is near 0.99%.
STK33 inh: human STK33 kinase inhibition | inhibition, % at 10 µM | purified STK33, MBP phosphorylation, ADP-Glo luminescence | 320,000 compounds, 0.073% hits | Q9BYT3;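 active means inhibition at or above 25%, using the most active replicate where run in duplicate; inactive means inhibition below 25%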
Arr AP2 block: inhibitors of human beta-arrestin and AP2 interaction; inhibition, % at 10 µM; FITC-arrestin peptide / GST-AP2 beads, flow cytometry; AP2 beta2 appendage carries R879A mutation; 340,000 compounds, 0.31% hits;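 active means inhibition above a set limit, near 3 SD of compounds lacking own fluorescence, cut at about 54% in these data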;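 further: plate controls were DMSO wells for no effect and 5 µM unlabelled arrestin peptide for full effect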
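System: GST-AP2 R879A glutathione beads; medium: PBS, Tween 20 0.05%, BSA 0.1%; reagent: fluorescein-tagged arrestin peptide at 50 nM final; schedule: pre-incubation 12 min, peptide binding 1 h, room temperature; detection: flow cytometry, FL1 (488/535 nm); read-out: inhibition as reduced fluorescein signal on beads, percent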
Dyrk1A ADPGlo: blocks rat Dyrk1A kinase activity; Q63470; ADP-Glo luminescence, NFATc1 peptide; inhibition, % at 12.5 µM; 310,000 compounds, 0.43% hits; AID 504441; in the data active means inhibition above about 50%;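 further: plate controls were vehicle with enzyme for no effect and no enzyme for full effect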
Rin1-Abl PPI inh: inhibitors of human Rin1-Abl protein interaction; TR-FRET Rin1/Abl binding, biochemical; inhibition, % at 7.35 µM; 360,000 compounds, 0.4% hits; in the data active means inhibition above about 5%, passing the limit was not always enough
GSK3 alpha inh: human GSK-3 alpha kinase inhibition | P49840 | ADP-Glo luminescence, 60 min | inhibition, % at 10 µM | 320,000 compounds, 0.1% hits;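 active means more than half of replicates show inhibition above 20%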;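 further: GST-tagged GSK-3 alpha with peptide substrate and 25 µM ATP; 0% = DMSO neutral wells and 100% = GW8510 positive control wells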
GSK3B inh: inhibitors of human GSK3beta kinase; activity score (negative = inhibition), % at 10 µM; 300,000 compounds, 0.038% hits; GST-GSK3beta kinase, ADP-Glo luminescence, 60 min; active compounds read low; AID 2097;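 active means more than half of replicate wells score below -50%, meaning over 50% inhibition versus plate controls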;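 further: 0% = median DMSO wells and -100% = median GW8510 positive control wells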
Target sequence (P49841 whole entry, looked up): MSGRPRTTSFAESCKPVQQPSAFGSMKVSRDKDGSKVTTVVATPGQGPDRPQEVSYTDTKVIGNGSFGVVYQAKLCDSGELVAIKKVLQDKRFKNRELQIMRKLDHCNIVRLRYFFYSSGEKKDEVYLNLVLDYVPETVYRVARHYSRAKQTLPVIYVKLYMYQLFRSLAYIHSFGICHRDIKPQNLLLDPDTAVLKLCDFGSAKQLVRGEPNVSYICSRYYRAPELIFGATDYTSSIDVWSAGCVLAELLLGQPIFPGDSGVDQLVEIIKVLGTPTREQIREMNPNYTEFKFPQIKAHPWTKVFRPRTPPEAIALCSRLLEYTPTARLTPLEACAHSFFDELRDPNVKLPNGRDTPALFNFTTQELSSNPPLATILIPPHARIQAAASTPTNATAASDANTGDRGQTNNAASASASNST
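test system = GST-tagged human GSK3beta kinase, cell-free | reagent = 25 µM ATP with peptide substrate | dosing = one dose of 10 µM per compound | schedule = 60 min reaction, RT | detection = luminescent ADP-Glo measurement of ADP formed | control set = DMSO neutral wells and GW8510 at 20 µM as positive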
Arr AP2 CP1: blocks beta-arrestin peptide binding to human AP2 | shares compounds with Arr AP2 block | GST-AP2 beads, FITC arrestin peptide binding, flow cytometry; GST-fused beta2-adaptin appendage, R879A mutant | inhibition, % at 10 µM | 1,300 compounds, 2% hits | AID 504908;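 active means inhibition above a set limit, roughly 3 SD of non-fluorescent compound noise, cut at about 38% in these data; inactive means inhibition at or below that limit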;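 further: loss of bead fluorescence from 50 nM FITC arrestin peptide bound to appendage; 0% = negative control wells and 100% = excess unlabelled arrestin peptide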
GST-FITC bead: counter-screen for beta-arrestin AP2 inhibitors: GST-GSH bead binding. shares compounds with Arr AP2 block. GST-fluorescein binding to GSH beads, fluorescence. inhibition, % at 10 µM. 1,300 compounds, 2% hits;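 active means inhibition above 50%, about 3 SD of the inhibition seen with non-fluorescent compounds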;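 further: fluorescein maleimide labelled GST captured on 4 micron glutathione beads; higher means more loss of bead fluorescence from quenching or blocked binding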
The depositor's hits bear a star; · = no result shown.

SMILES	STK33 inh	Arr AP2 block	Dyrk1A ADPGlo	Rin1-Abl PPI inh	GSK3 alpha inh	GSK3B inh	Arr AP2 CP1	GST-FITC bead
CCOc1ccc(C(=O)Nn2cnnc2)cc1OCC	-2	-4	-3	-1	-3	1	·	·
O=C(C[n+]1cccc(C(=O)Nc2ccccc2)c1)c1ccc([N+](=O)[O-])cc1	2	1	-3	2	1	-4	·	·
O=C(O)c1ccccc1NS(=O)(=O)c1ccc2c3c(cccc13)C(=O)N2	-1	23	3	3	·	5	·	·
CC(C)n1cnnc1SCC(=O)NNC(=O)COc1ccc(Cl)cc1	-2	30	-5	1	-3	1	·	·
O=C(NCc1cc(Cl)cc(Cl)c1)c1ccc2nc([C@@H]3O[C@H](CO)[C@@H](O)[C@H]3O)[nH]c2c1	·	·	·	-1	·	·	·	·
CCn1nc(C)c(CN2CCC(Oc3ccc(C(=O)N4CCCC4)cc3)CC2)c1C	-1	3	-2	4	3	-1	·	·
c1ccn2cc(-c3ccc4c(c3)OCCO4)nc2c1	6	58*	11	0	4	-4	-5	-4
CCc1ccc2[nH]c(=O)c(CN(CCN(CC)CC)C(=S)NCc3ccco3)cc2c1	2	55*	·	1	0	-5	9	-7
CNC1=C(N(C(C)=O)c2ccc(Br)cc2)C(=O)c2ccccc2C1=O	9	1	11	-8	12	0	·	·
CCOC(=O)c1c(-c2cccs2)csc1NC(C)=O	0	13	19	-1	3	5	·	·
O=S1(=O)N=C(N(CCO)/N=C/c2ccccc2)c2ccccc21	·	60*	-4	2	·	-1	2	28
OC[C@@H]1CN(Cc2ccncc2)C[C@H](n2cnc3c(NC4CC4)ncnc32)O1	·	·	·	7	·	·	·	·
Cc1cc(C)nc(NC(=NCCc2c[nH]c3ccccc23)NC(=O)c2ccco2)n1	-1	83*	-4	3	0	-4	-17	1
Cc1ccc(S(=O)(=O)c2c(C)cc(C)nc2N2CCCCC2)cc1	·	70*	-2	2	·	-2	0	-2
CC12CCC(=O)N1C(C(=O)OCC(=O)Nc1ccc(C(F)(F)F)cc1)CS2 (configuration not stated)	-2	10	·	-1	-2	·	-4	-6
CCN1CCN(S(=O)(=O)c2ccc(OC)c(NC(=O)c3ccccc3)c2)CC1	0	3	·	1	0	2	4	-2
COc1ccc2oc(=O)c(C(=O)N3CCN(C(=O)c4ccco4)CC3)cc2c1	0	4	7	3	9	1	·	·
CC1CC(C)(C)OC(c2ccc(C(C)C)cc2)O1 (configuration not stated)	·	-9	-3	-4	·	·	·	·
O=C(NCCc1cccc(F)c1)C1CCC(=O)N(CCCc2ccccc2)C1 (configuration not stated)	0	62*	-4	3	-1	1	-5	-11
COc1ccc2c(c1)c1ccc3c(c1n2C)C(=O)C=CC3=O	·	57*	4	-3	·	·	33	3
Cn1c(=O)n(C)c2cc(N3CCOCC3)c(NC(=O)c3cccc(Cl)c3)cc21	1	-12	1	-1	-2	1	1	2
CCOC(=O)c1ccc(NC(=O)[C@@H]2CCC(=O)N2C2OC(=O)c3c2ccc(OC)c3OC)cc1 (some centres not stated)	·	·	·	-2	·	·	·	·
CCN(CC)CCCN(Cc1cc2ccc(C)c(C)c2[nH]c1=O)C(=O)NC1CCCCC1	0	8	4	2	-1	-1	·	·
Cc1cc(C)c(C(=O)C(C)OC(=O)c2ccccn2)cc1C (configuration not stated)	-1	7	0	1	-1	-1	·	·
CCCCc1ccc(NC(=O)C(=O)NCCN2CCN(C(=O)c3ccc([N+](=O)[O-])cc3)CC2)cc1	0	-12	1	1	0	-3	·	·
SMILES	STK33 inh	Arr AP2 block	Dyrk1A ADPGlo	Rin1-Abl PPI inh	GSK3 alpha inh	GSK3B inh	Arr AP2 CP1	GST-FITC bead
COc1ccc(CC(=O)Nc2ccc(S(=O)(=O)N3CCCC3)cc2)cc1OC	0	-1	-1	6	-1	·	·	·
COc1ccc(CCCNC(=O)C2Cc3c(-c4ccc5c(c4)OCO5)ccnc3O2)cc1 (configuration not stated)	·	·	·	-1	·	·	·	·
Cc1cc(-c2ccc(C(C)C)c(S(=O)(=O)N3CCC(C)CC3)c2)on1	0	58*	-3	2	4	3	7	-7
O=C(Nc1cccc2c1C(=O)NC2=O)c1cccc(N2C(=O)CCC2=O)c1	3	25	3	2	6	-8	·	·
Cc1nn(-c2ccc(F)cc2)c(Cl)c1/C=C/C(=O)OCC(=O)Nc1c(F)c(F)c(F)c(F)c1F	0	104*	1	1	-2	2	-4	-2
O=C(NC(Cc1ccccc1)C(=O)O)/C(=C/c1ccc(Cl)cc1)NC(=O)c1ccco1 (configuration not stated)	-1	-5	-1	-2	-2	·	·	·
COc1cc(/C(C)=N/NC(=O)c2nnn(-c3nonc3N)c2-c2cccs2)ccc1O	-1	49	·	2	-1	-2	·	·
COc1ccc(NC(=S)N2CCC3CC2c2cc(-c4ccc5c(c4)OCO5)ccc23)c(OC)c1 (configuration not stated)	·	·	·	3	·	·	·	·
COc1cc(-c2nnc(SCc3c(F)cccc3Cl)o2)cc(OC)c1OC	-2	-1	-4	2	-2	-3	·	·
Cc1cc2c(cc1C)NC(C)CC(=O)N2 (configuration not stated)	·	-5	6	3	·	·	·	·
O=S(=O)(NCCOc1ccccc1F)c1ccc(Cl)cc1F	-1	60*	-5	0	-2	·	-3	-10
COc1cc(CC(=O)OCC(=O)N2CCCCC2)cc(OC)c1OC	-1	58*	0	3	1	-1	1	-5
Cc1cccc(Nc2nc(N)c([N+](=O)[O-])c(NCc3ccccc3)n2)c1	1	6	18	-3	7	-5	·	·
CC/C(=N\N=C1\SC(C)C(=O)N1Cc1ccco1)c1ccccc1 (configuration not stated)	-1	59*	-1	1	-3	0	5	-7
CCn1cnc2cc(NS(=O)(=O)c3ccc(OC)c(OC)c3)ccc21	1	61*	-5	1	-3	-2	2	-5
COc1ccc(Nc2ccccc2C(=O)O)cc1	-1	32	-7	2	-3	6	·	·

Screening results (PubChem)
